What is called inhibition is the drop in the measured response relative to a control, in per cent.

This note sets out measurements from PubChem BioAssay.

A short description of assay [1]: inhibitors of TNFa-induced NFkB p65 translocation, primary screen, imaging, HUVEC, MLSMR starter and 10KST1 sets (AID 438;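 active = inhibition above 20% together with a positive visual image hit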;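 note: compound added about 3h40 before a 20 min TNFalpha stimulation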;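 for inhibition: signal is the nuclear over cytoplasmic p65 intensity ratio per well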). To be noted: HUVEC TNFa-induced p65 nuclear translocation; cell count: measured here: nuclei count (cytotoxicity indicator), at 2.08 µM; inhibition: at 2 µM, stronger effect = higher value, 0% TNFa-plus-vehicle, 100% no-TNFa wells.
Assay [2] in a line: inhibitors of mutant huntingtin aggregation, primary screen, imaging, exon1htt(103Q)mCFP cells, high-content imaging (AID 483).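 For nuclei count: percent of the per-plate median nuclei count of sample wells.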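 Note: compound exposure lasted 3 days before fixation.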 The settings on record: exon1htt(103Q)mCFP cell line, aggregate imaging, at 2 µM; inhibition of aggregation: stronger effect = higher value; nuclei count: measured here: cell count, toxicity.
Assay [3] in a line: inhibitors of E-selectin induction by TNFa, primary screen, imaging, HUVEC, immunofluorescence, MLSMR starter and 10KST1 sets (AID 487;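 active = visually confirmed hit in the image check and inhibition above 20%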;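 for inhibition: signal is fraction of cell area covered by stained E-selectin grains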;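 for nuclei count: 100% = median nuclei count of all wells on the same plate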). To be noted: HUVEC TNFalpha-induced E-selectin immunofluorescence imaging, at 2 µM; inhibition: stronger effect = higher value; nuclei count: measured here: cell number, toxicity.
Assay [4] concerns the target Voltage-gated potassium channel subunit beta-2 (Rattus norvegicus) (UniProt P62483). Description: KvBeta enzyme negative modulators, primary screen, biochemical, NADPH fluorescence (AID 622;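 active = fluorescence slope higher than the sample average by over 3 SD, cut at about -0.22 in these data, passing the limit was not always enough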;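 note: slope of raw intensity against log time taken from 70 to 1610 s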). To be noted: recombinant KvBeta, 4-cyanobenzaldehyde reduction, at 10 µM, stronger effect = higher value.
Assay [5] shares this target. Description: KvBeta positive modulators, primary screen, biochemical, NADPH fluorescence (AID 623;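 active = NADPH fluorescence slope more negative than the mean of all samples by about 3 SD, 99.7% confidence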;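 note: fluorescence intensity change per second fitted from 20 to 320 s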). To be noted: Recombinant KvBeta, NADPH fluorescence decrease slope, 10 min; at 10 µM; stronger effect = lower value.
For assay [6], the target named is Muscarinic acetylcholine receptor M4 (Homo sapiens) (UniProt P08173). Put plainly: compounds altering M4/GIRK thallium flux, either direction, primary screen, M4 allosteric agonist project, cell-based, HEK293 M4/GIRK, BTC-AM (AID 625;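 active = fluorescence slope after compound addition differing from the mean of all tested samples at 99.7% confidence, mostly higher but some lower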;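 note: thallium influx through GIRK channels coupled to M4 in HEK293 cells with BTC-AM dye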). To be noted: at 10 µM, actives lie on both sides. The method, boiled down: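 assay system = HEK293 cells with M4 receptor and GIRK channels | medium = pH 7.3 thallium assay buffer | doses = 10 µM final, single point | timing = cells overnight at 37 °C, BTC-AM loading 1 h, reads 2 min total | signal = BTC-AM fluorescence, 1 Hz kinetic reads | read-out = post-addition slope, 15–24 s, of baseline-normalized fluorescence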

The nature of assay [7]: inhibitors of Sendai virus-induced IRF3 signaling, primary screen, TLR/RLR signaling modifier project, cell-based, Sendai virus stimulus, luciferase, 10K MLSCN set (AID 602276;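 active = inhibition at or above 50% at 10 µM; inactive = inhibition below 50%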;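 note: firefly luciferase from ISG56 promoter only with Renilla not read in this screen; 0% = Sendai virus plus DMSO and 100% = medium plus DMSO without virus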). To be noted: HEK293 RL24 IRF3 luciferase reporter, at 10 µM, stronger effect = higher value. A general note: In a reporter assay the amount or activity of a reporter protein is the signal.
Assay [8] in a line: inhibitors of poly I:C-induced TLR3 signaling, primary screen, cell-based, poly I:C stimulus, luciferase, 10K MLSCN set (AID 602277;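 active = inhibition of the reporter signal at or above 50%; inactive = inhibition below 50%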). To be noted: HEK293-TLR3 RL24 IRF3 luciferase reporter, at 10 µM, stronger effect = higher value.

The source made the active and inactive calls.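 Rule for the calls, unless noted: active = visual image review flags a hit and inhibition of aggregation exceeds 20%; inconclusive = visual hit but inhibition at or below 20%; inactive = no hit on visual image review.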

Muscarinic acetylcholine receptor M4 (Homo sapiens), sequence (P08173 whole entry, looked up): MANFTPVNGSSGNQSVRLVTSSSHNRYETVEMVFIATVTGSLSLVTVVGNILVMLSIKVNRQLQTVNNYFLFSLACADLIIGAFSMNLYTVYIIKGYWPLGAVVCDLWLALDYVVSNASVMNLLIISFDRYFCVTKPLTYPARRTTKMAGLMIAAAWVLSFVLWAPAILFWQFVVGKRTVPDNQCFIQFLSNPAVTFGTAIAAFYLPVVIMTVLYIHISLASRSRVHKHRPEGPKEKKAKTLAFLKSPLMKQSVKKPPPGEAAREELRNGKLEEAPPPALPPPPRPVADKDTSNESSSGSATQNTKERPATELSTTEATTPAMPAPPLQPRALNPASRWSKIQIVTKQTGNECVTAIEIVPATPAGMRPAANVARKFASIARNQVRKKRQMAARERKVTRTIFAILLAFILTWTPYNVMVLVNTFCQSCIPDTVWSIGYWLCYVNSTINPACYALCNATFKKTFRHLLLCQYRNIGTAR
Voltage-gated potassium channel subunit beta-2 (Rattus norvegicus), sequence (P62483 whole entry, looked up): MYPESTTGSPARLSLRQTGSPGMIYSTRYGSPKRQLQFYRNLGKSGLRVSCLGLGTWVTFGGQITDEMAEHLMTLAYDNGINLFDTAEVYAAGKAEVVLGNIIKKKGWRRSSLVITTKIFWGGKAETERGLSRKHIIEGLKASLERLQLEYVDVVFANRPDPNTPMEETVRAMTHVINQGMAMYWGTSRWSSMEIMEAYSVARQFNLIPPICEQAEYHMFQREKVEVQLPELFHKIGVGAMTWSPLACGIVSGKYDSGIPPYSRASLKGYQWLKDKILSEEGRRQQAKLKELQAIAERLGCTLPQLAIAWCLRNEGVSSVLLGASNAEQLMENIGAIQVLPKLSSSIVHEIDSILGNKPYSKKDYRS

Consider `O=C(CSc1ccc(Cl)cc1)OCc1nnc(-c2ccccc2)o1`, for which the cell count in assay [1] worked out at 503. Further, the inhibition in assay [1] was -1.1% (inactive); in assay [3] it was -46.5% (inactive); in assay [7], -5.35% (inactive); in assay [8], -4.44% (inactive). The inhibition of aggregation in assay [2] is 8.3% (inactive). The values for the nuclei count in assay [2] and in assay [3] were 108% and 115%, respectively. Also, the fluorescence slope was -0.613 (inactive) in assay [4] and 0.00469 (inactive) in assay [6]. Further, the NADPH fluorescence slope in assay [5] is 6.8e-05 (inactive).

On to `CCOC(=O)CSc1nc2cc(C(=O)NCc3ccco3)ccc2c(=O)n1-c1ccc(F)cc1`, for which the cell count in assay [1] is 329. The inhibition in assay [1] was 7.7% (inactive); in assay [3], 7.7% (inactive); in assay [7], -7.4% (inactive); in assay [8] it was -0.0676% (inactive). In assay [2], the inhibition of aggregation is -7.1% (inactive). Also, the nuclei count in assay [2] turned out to be 104%; in assay [3], 92.9%. The fluorescence slope in assay [4] was -0.481 (inactive); in assay [6], 0.00969 (inactive). For the same compound, the NADPH fluorescence slope in assay [5] is 0.000117 (inactive).

As for `CCN1C(=O)N(CC)C2C1N(C(C)=O)C(=O)N2C(C)=O` (centres undefined), the cell count in assay [1] was 373. The inhibition is 3.7% (inactive) in assay [1], -9.3% (inactive) in assay [3], 13.4% (inactive) in assay [7] and 16.9% (inactive) in assay [8]. For the same compound, the inhibition of aggregation in assay [2] is 0.2% (inactive). Moreover, the nuclei count was 115% in assay [2] and 117% in assay [3]. The values for the fluorescence slope in assay [4] and in assay [6] were -0.579 (inactive) and 0.0074 (inactive), respectively. The NADPH fluorescence slope in assay [5] was -6.5e-05 (inactive).

As to `COc1ccc(-c2nnc3ccc(SC(C(C)=O)C(C)=O)nn23)cc1OC`, in assay [1], the cell count stood at 605. Further, the inhibition in assay [1] was -17% (inactive); in assay [3] it was -47.2% (inactive); in assay [7] it was 13.7% (inactive); in assay [8], 13.4% (inactive). For the same compound, the inhibition of aggregation in assay [2] was 14.3% (inactive). Further, the nuclei count in assay [2] was 100%; in assay [3] it was 94%. Further, the fluorescence slope in assay [4] is -0.348 (inactive); in assay [6] it was 0.00579 (inactive). Further, in assay [5], the NADPH fluorescence slope is -5.5e-05 (inactive).

Turning to `CSC(=O)CC(=O)NC(=O)c1ccccc1`, the cell count in assay [1] is 373. Also, the inhibition in assay [1] was 0% (inactive); in assay [3], -76.9% (inactive); in assay [7], 7.05% (inactive); in assay [8] it was 5.94% (inactive). For the same compound, in assay [2], the inhibition of aggregation is -2.5% (inactive). Also, the nuclei count in assay [2] came out at 90%; in assay [3], 159%. For the same compound, the fluorescence slope in assay [4] was -0.605 (inactive); in assay [6], 0.00374 (inactive). The NADPH fluorescence slope in assay [5] was 1.1e-06 (inactive).

Take `CCOC(=O)C1=C(C)Nc2ncnn2C1c1cc(OC)ccc1OC` (centres undefined): in assay [1], the cell count was determined as 465. The inhibition is 4.5% (inactive) in assay [1], -356% (inactive) in assay [3], 16.3% (inactive) in assay [7] and 1.62% (inactive) in assay [8]. Further, the inhibition of aggregation in assay [2] is -7.4% (inactive). For the same compound, the nuclei count was determined as 97.1% in assay [2] and 126% in assay [3]. The values for the fluorescence slope in assay [4] and in assay [6] were -0.236 (inactive) and 0.00778 (inactive), respectively. Further, the NADPH fluorescence slope in assay [5] was -2.1e-05 (inactive).

With `CC1CC(=O)C2=C(C1)OC(N)=C(C#N)C2c1coc2ccccc2c1=O` (centres undefined), the cell count in assay [1] came to 282. In addition, the inhibition is -10.1% (inactive) in assay [1], 24.1% (inactive) in assay [3], 19.2% (inactive) in assay [7] and 23.4% (inactive) in assay [8]. Moreover, the inhibition of aggregation in assay [2] was 8.2% (inactive). Besides, the nuclei count is 79.3% in assay [2] and 82.2% in assay [3]. Further, the fluorescence slope in assay [4] is -0.514 (inactive); in assay [6] it was 0.00433 (inactive). In addition, the NADPH fluorescence slope in assay [5] was -4.1e-05 (inactive).

On to `COc1ccccc1C(=O)NCCc1nc2ccccc2n1C`, for which, in assay [1], the cell count was determined as 564. In addition, the inhibition in assay [1] was -11.3% (inactive); in assay [3] it was 15.5% (inactive); in assay [7] it was -9.79% (inactive); in assay [8], -4.78% (inactive). Moreover, the inhibition of aggregation in assay [2] is -5.2% (inactive). Also, the nuclei count in assay [2] was determined as 113%; in assay [3], 101%. The fluorescence slope in assay [4] was -0.294 (inactive); in assay [6], 0.00691 (inactive). In assay [5], the NADPH fluorescence slope was -2.3e-05 (inactive).

Consider `O=C(Nc1ccc(N2CCOCC2)cc1)c1cccc(S(=O)(=O)N2CCCC2)c1`, for which the cell count in assay [1] stood at 401. Moreover, the inhibition is -0.5% (inactive) in assay [1], -31.6% (inactive) in assay [3], 12.2% (inactive) in assay [7] and 9.44% (inactive) in assay [8]. Also, the inhibition of aggregation in assay [2] is 6.3% (inactive). Also, the figures for the nuclei count in assay [2] and in assay [3] were 106% and 110%, respectively. For the same compound, the figures for the fluorescence slope in assay [4] and in assay [6] were -0.309 (inactive) and 0.00454 (inactive), respectively. For the same compound, the NADPH fluorescence slope in assay [5] was -3.6e-05 (inactive).
